Measurements reported in ChEMBL document CHEMBL1629683, “HIV-1 protease codon 36 polymorphisms and differential development of resistance to nelfinavir, lopinavir, and atazanavir in different HIV-1 subtypes” (Antimicrob Agents Chemother, 2010).
The source made the active and inactive calls. No cut-off for these calls is given here.

What was measured:
[1] = test system: Human immunodeficiency virus 1; assay: Antiviral activity against HIV1 subtype B harboring protease polymorphism at M36 position M46I, I50L, N88S mutant gene infected in human cord blood mononuclear cells assessed as inhibition of viral replication […]; assay type: functional, organism-based; settings: Human immunodeficiency virus 1, subtype B
Outline: (§1)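 Cord blood mononuclear cells were PHA-stimulated for 72 h in RPMI 1640 with 10% FBS and IL-2. Cells were infected for 2 h with week-0 clonal virus or PI-selected virus (weeks 25 and 35 of selection). They were plated at 5 × 10⁵ cells/well with PI at 0.04 nM to 10 μM. Drug-containing medium was replenished on day 3, supernatant RT activity was read on day 7, and EC₅₀ was derived.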

[2] = test system: Human immunodeficiency virus 1; assay: Antiviral activity against HIV1 subtype C harboring protease L23I, M46I/M, L89T mutant gene and polymorphism at M36 position infected in human cord blood mononuclear cells assessed as inhibition of viral replication […]; assay type: functional, organism-based; settings: Human immunodeficiency virus 1, subtype C; outline: as §1
[3] = test system: Human immunodeficiency virus 1; assay: Antiviral activity against HIV1 subtype C harboring protease E35G mutant gene and polymorphism at I36 position infected in human cord blood mononuclear cells assessed as inhibition of viral replication […]; assay type: functional, organism-based; settings: Human immunodeficiency virus 1, subtype C; outline: as §1
[4] = test system: Human immunodeficiency virus 1; assay: Antiviral activity against HIV1 subtype CRF02_AG harboring protease polymorphism at M36 position and I50FILV, A71V mutant gene infected in human cord blood mononuclear cells assessed as inhibition of viral replication […]; assay type: functional, organism-based; settings: Human immunodeficiency virus 1, subtype CRF02_AG; outline: as §1
[5] = test system: Human immunodeficiency virus 1; assay: Antiviral activity against HIV1 subtype B harboring protease polymorphism at I36 position and M46I, I50L, N88S mutant gene infected in human cord blood mononuclear cells assessed as inhibition of viral replication […]; assay type: functional, organism-based; settings: Human immunodeficiency virus 1, subtype B; outline: as §1
[6] = test system: Human immunodeficiency virus 1; assay: Antiviral activity against HIV1 subtype CRF02_AG harboring protease polymorphism at I36 position and I50FILV, A71V mutant gene infected in human cord blood mononuclear cells assessed as inhibition of viral replication […]; assay type: functional, organism-based; settings: Human immunodeficiency virus 1, subtype CRF02_AG; outline: as §1
[7] = test system: Human immunodeficiency virus 1; assay: Antiviral activity against HIV1 subtype B harboring protease polymorphism at M36 position and L10F, V82A mutant gene infected in human cord blood mononuclear cells assessed as inhibition of viral replication after 48 hrs by luciferase reporter gene assay; assay type: functional, organism-based; settings: Human immunodeficiency virus 1, subtype B
[8] = test system: Human immunodeficiency virus 1; assay: Antiviral activity against HIV1 subtype C harboring protease L10R, M46I, I54V, V82S mutant gene and polymorphism at M36 position infected in human cord blood mononuclear cells assessed as inhibition of viral replication […]; assay type: functional, organism-based; settings: Human immunodeficiency virus 1, subtype C; outline: as §1
[9] = test system: Human immunodeficiency virus 1; assay: Antiviral activity against HIV1 subtype C harboring protease L32I, M46I/M, L76V mutant gene and polymorphism at I36 position infected in human cord blood mononuclear cells assessed as inhibition of viral replication after 48 hrs by luciferase reporter gene assay; assay type: functional, organism-based; settings: Human immunodeficiency virus 1, subtype C
[10] = test system: Human immunodeficiency virus 1; assay: Antiviral activity against HIV1 subtype CRF02_AG harboring protease L76V, M46I, I84V mutant gene and polymorphism at M36 position infected in human cord blood mononuclear cells assessed as inhibition of viral replication […]; assay type: functional, organism-based; settings: Human immunodeficiency virus 1, subtype CRF02_AG; outline: as §1
[11] = test system: Human immunodeficiency virus 1; assay: Selectivity ratio of EC50 for HIV1 subtype C harboring protease L10R, M46I, I54V, V82S mutant gene and polymorphism at M36 position to EC50 for wild type HIV1 subtype C; assay type: functional
[12] = test system: Human immunodeficiency virus 1; assay: Selectivity ratio of EC50 for HIV1 subtype C harboring protease L32I, M46I/M, L76V mutant gene and polymorphism at I36 position to EC50 for wild type HIV1 subtype C; assay type: functional
[13] = test system: Human immunodeficiency virus 1; assay: Selectivity ratio of EC50 for HIV1 subtype CRF02_AG harboring protease L76V, M46I, I84V mutant gene and polymorphism at M36 position to EC50 for wild type HIV1 subtype CRF02_AG; assay type: functional
[14] = test system: Human immunodeficiency virus 1; assay: Selectivity ratio of EC50 for HIV1 subtype CRF02_AG harboring protease M46, I47A, I84V mutant gene and polymorphism at I36 position to EC50 for wild type HIV1 subtype CRF02_AG; assay type: functional
[15] = test system: Human immunodeficiency virus 1; assay: Antiviral activity against HIV1 subtype CRF02_AG harboring protease M46, I47A, I84V mutant gene and polymorphism at I36 position infected in human cord blood mononuclear cells assessed as inhibition of viral replication on day 7 by RT activity assay; settings: Human immunodeficiency virus 1, subtype CRF02_AG, 7 days
[16] = test system: Human immunodeficiency virus 1; assay: Antiviral activity against HIV1 subtype B harboring protease D30N, M46I, A71T and V77I mutant gene and polymorphism at M36 position of protease infected in human cord blood mononuclear cells assessed as inhibition of viral replication […]; assay type: functional, organism-based; settings: Human immunodeficiency virus 1, subtype B; outline: as §1
[17] = test system: Human immunodeficiency virus 1; assay: Antiviral activity against wild type HIV1 subtype B infected in human cord blood mononuclear cells assessed as inhibition of viral replication after 48 hrs by luciferase reporter gene assay; assay type: functional, organism-based; settings: Human immunodeficiency virus 1, subtype B
[18] = test system: Human immunodeficiency virus 1; assay: Antiviral activity against HIV1 subtype B harboring protease D30N, L33I, M46I, N88D mutant gene and polymorphism at I36 position infected in human cord blood mononuclear cells assessed as inhibition of viral replication […] by […]; assay type: functional, organism-based; settings: Human immunodeficiency virus 1, subtype B; outline: as §1
[19] = test system: Human immunodeficiency virus 1; assay: Antiviral activity against wild type HIV1 subtype C infected in human cord blood mononuclear cells assessed as inhibition of viral replication after 48 hrs by luciferase reporter gene assay; assay type: functional, organism-based; settings: Human immunodeficiency virus 1, subtype C
[20] = test system: Human immunodeficiency virus 1; assay: Antiviral activity against HIV1 subtype C harboring protease L23I, M46I, L89T mutant gene and polymorphism at M36 position infected in human cord blood mononuclear cells assessed as inhibition of viral replication […]; assay type: functional, organism-based; settings: Human immunodeficiency virus 1, subtype C; outline: as §1
[21] = test system: Human immunodeficiency virus 1; assay: Antiviral activity against HIV1 subtype C harboring protease D30N, E35G, I85V, L90M mutant gene and polymorphism at I36 position infected in human cord blood mononuclear cells assessed as inhibition of viral replication […]; assay type: functional, organism-based; settings: Human immunodeficiency virus 1, subtype C; outline: as §1
[22] = test system: Human immunodeficiency virus 1; assay: Selectivity ratio of EC50 for HIV1 subtype B harboring protease polymorphism at M36 position infected in human cord blood mononuclear cells to EC50 for HIV1 subtype B harboring protease polymorphism at I36 position infected in human cord blood mononuclear cells; assay type: functional
[23] = test system: Human immunodeficiency virus 1; assay: Antiviral activity against wild type HIV1 subtype CRF02_AG infected in human cord blood mononuclear cells assessed as inhibition of viral replication after 48 hrs by luciferase reporter gene assay; assay type: functional, organism-based; settings: Human immunodeficiency virus 1, subtype CRF02_AG
[24] = test system: Human immunodeficiency virus 1; assay: Antiviral activity against HIV1 subtype CRF02_AG harboring protease L33I, M46I, A71T mutant gene and polymorphism at M36 position infected in human cord blood mononuclear cells assessed as inhibition of viral replication […]; assay type: functional, organism-based; settings: Human immunodeficiency virus 1, subtype CRF02_AG; outline: as §1
[25] = test system: Human immunodeficiency virus 1; assay: Antiviral activity against HIV1 subtype B harboring protease polymorphism at M36 position infected in human TZM-bl cells assessed as inhibition of viral replication after 48 hrs by luciferase reporter gene assay; assay type: functional, organism-based
Outline: (§2)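 TZM-bl cells (10⁴/well) in DMEM with 10% FBS were infected with the week-0 or week-35 polymorphic variant. After 48 h, cells were PBS-rinsed and lysed, and luciferase activity was read as relative light units. Results are means of three independent experiments run in duplicate.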

[26] = test system: Human immunodeficiency virus 1; assay: Antiviral activity against HIV1 subtype B harboring protease polymorphism at I36 position infected in human TZM-bl cells assessed as inhibition of viral replication after 48 hrs by luciferase reporter gene assay; assay type: functional, organism-based; outline: as §2
[27] = test system: Human immunodeficiency virus 1; assay: Antiviral activity against HIV1 subtype CRF02_AG harboring protease polymorphism at I36 position infected in human TZM-bl cells assessed as inhibition of viral replication after 48 hrs by luciferase reporter gene assay; assay type: functional, organism-based; outline: as §2
[28] = test system: Human immunodeficiency virus 1; assay: Selectivity ratio of EC50 for HIV1 subtype C harboring protease polymorphism at I36 position to EC50 for wild type HIV1 subtype C; assay type: functional
[29] = test system: Human immunodeficiency virus 1; assay: Selectivity ratio of EC50 for HIV1 subtype B harboring protease D30N, M46I, A71T and V77I mutant gene and polymorphism at M36 position to EC50 for wild type HIV1 subtype B; assay type: functional
[30] = test system: Human immunodeficiency virus 1; assay: Selectivity ratio of EC50 for HIV1 subtype CRF02_AG harboring protease L33I, M46I, A71T mutant gene and polymorphism at M36 position to EC50 for wild type HIV1 subtype CRF02_AG; assay type: functional
[31] = test system: Human immunodeficiency virus 1; assay: Selectivity ratio of EC50 for HIV1 subtype CRF02_AG harboring protease polymorphism at I36 position and M46 mutant gene to EC50 for wild type HIV1 subtype CRF02_AG; assay type: functional
[32] = test system: Human immunodeficiency virus 1; assay: Selectivity ratio of EC50 for HIV1 subtype C harboring protease L23I, M46I, L89T and polymorphism at M36 position to EC50 for wild type HIV1 subtype C M36
[33] = test system: Human immunodeficiency virus 1; assay: Antiviral activity against HIV1 subtype CRF02_AG harboring protease polymorphism at I36 position and M46 mutant gene infected in human cord blood mononuclear cells assessed as inhibition of viral replication on day 7 by RT activity assay; settings: Human immunodeficiency virus 1, subtype CRF02_AG, 7 days

COC(=O)N[C@H](C(=O)N[C@@H](Cc1ccccc1)[C@@H](O)CN(Cc1ccc(-c2ccccn2)cc1)NC(=O)[C@@H](NC(=O)OC)C(C)(C)C)C(C)(C)C [ATAZANAVIR]
EC50 [1]: 183 nM | EC50 [2]: 88 nM | EC50 [3]: 3.7 nM | EC50 [4]: 9.3 nM | EC50 [5]: 7.1 nM | EC50 [6]: 18.6 nM

Cc1cccc(C)c1OCC(=O)N[C@@H](Cc1ccccc1)[C@@H](O)C[C@H](Cc1ccccc1)NC(=O)[C@H](C(C)C)N1CCCNC1=O [LOPINAVIR]
EC50 [7]: 196 nM | EC50 [8]: 418 nM | EC50 [9]: 157 nM | EC50 [10]: 134 nM | Ratio EC50 [11]: 190 | Ratio EC50 [12]: 46 | Ratio EC50 [13]: 22 | Ratio EC50 [14]: 101 | EC50 [15]: 1470 nM

Cc1c(O)cccc1C(=O)N[C@@H](CSc1ccccc1)[C@H](O)CN1C[C@H]2CCCC[C@H]2C[C@H]1C(=O)NC(C)(C)C [NELFINAVIR]
EC50 [16]: 1140 nM | EC50 [17]: 9.8 nM | EC50 [18]: 1460 nM | EC50 [19]: 1.67 nM | EC50 [20]: 272 nM | EC50 [21]: 3470 nM | Ratio EC50 [22]: 2 | EC50 [23]: 5.7 nM | EC50 [24]: 202 nM | Activity [25]: Active | Activity [26]: Active | Activity [27]: Active | Ratio EC50 [28]: 1158 | Ratio EC50 [29]: 70 | Ratio EC50 [30]: 35 | Ratio EC50 [31]: 6 | Ratio EC50 [32]: 163 | EC50 [33]: 55 nM
